The list is not random: actives were taken first. Their share in the collection is about 2.1%.
TLR9-MyD88 inh – TLR9-MyD88 interaction inhibition; Q9NR96+Q99836; CHO BLA complementation TLR9-MyD88, CCF4 FRET ratio; inhibition, % at 4.98 µM; hit rate 0.21% among 340,000; AID 504734;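 active = inhibition above the mean over all tested compounds plus 3 SD, cut at about 21% in these data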;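 note: 0% = DMSO only wells and 100% = clavulanate BLA inhibitor control wells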
MC4R antag cAMP – antagonists of human melanocortin 4 receptor (MC4R); P32245; MC4R-expressing cells, MTII-stimulated cAMP, LANCE TR-FRET; inhibition, % at 6.5 µM; hit rate 0.48% among 360,000; AID 540295;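 active = inhibition above its plate's cutoff, the mean of tested wells on that plate plus 3 SD, cut at about 29% in these data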;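 note: 0% = Melanotan II alone and 100% = Melanotan II plus saturating MCL0020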
Target sequence (P32245 whole entry, looked up): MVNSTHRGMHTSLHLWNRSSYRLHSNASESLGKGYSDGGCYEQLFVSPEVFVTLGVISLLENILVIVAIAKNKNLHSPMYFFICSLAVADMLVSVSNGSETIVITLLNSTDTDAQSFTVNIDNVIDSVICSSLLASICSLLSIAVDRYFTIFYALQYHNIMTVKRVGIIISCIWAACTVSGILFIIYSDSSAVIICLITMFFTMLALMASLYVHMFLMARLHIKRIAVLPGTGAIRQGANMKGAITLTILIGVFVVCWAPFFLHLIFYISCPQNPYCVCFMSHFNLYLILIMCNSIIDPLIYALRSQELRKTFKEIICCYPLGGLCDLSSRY
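material = U2OS cells stably expressing human melanocortin 4 receptor (MC4R) | also added = Melanotan II challenge | dosing = single nominal compound dose of 6.5 µM | detection = TR-FRET with Eu-cAMP and labeled anti-cAMP, 671 nm | replication = singlicate | timing = compound 30 min, challenge 1 h, detection 1 h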
beta cell repl – induces beta-cell replication in MIN6 cells; hit rate 0.29% among 330,000; proliferation, % at 10 µM; MIN6 cells proliferation, ATPlite luminescence, 48 h; cells starved in 0.2% serum; 100% = growth in 10% serum;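 active = compounds whose signal lies at least 3.5 SD above the mean of all wells on their plate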;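 note: 0% = DMSO-treated cells in low-serum medium and 100% = 10% serum control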
TLR4-MyD88 BLA – blocks binding of human TLR4 to MyD88. HeLa CL3-4 TLR4/MyD88 BLA complementation, FRET ratio. inhibition, % at 8.4 µM. AID 861. hit rate 0.18% among 200,000; in the data active = inhibition above about 25%;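 note: 0% = vehicle and 100% = reference inhibitor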
NOD2 RIPK2 PPI – blocks binding of human NOD2 to RIPK2; AID 624267; inhibition, % at 4.98 µM; hit rate 0.38% among 360,000; CHO BLA complementation NOD2-RIPK2, CCF4 ratio; O43353; in the data active = inhibition above about 21%;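 note: 0% = vehicle only and 100% = reference blocker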
MC4R barr agon – activates human MC4R beta-arrestin recruitment; activation, % at 8.9 µM; U2OS MC4R beta-arrestin complementation, luminescence; percent of melanotan II response, DMSO zero; AID 540308; P32245; hit rate 0.98% among 360,000;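 active = activation above a per-plate cutoff, the mean activation of sample wells on that plate plus 3 SD, cut at about 8% in these data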
MC4R barr conf – human MC4R beta-arrestin agonism confirmation; AID 602192; hit rate 31% among 2,400; U2OS MC4R beta-arrestin recruitment, luminescence; scaled DMSO 0%, Melanotan II 100%; shares compounds with MC4R barr agon; activation, % at 8.9 µM;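 active = mean activation across replicates above the hit cutoff set in the earlier primary screen, cut at about 8% in these data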
MOR-DOR barr ag – counter-screen for MC4R agonists: agonists of mu-delta opioid heterodimer | shares compounds with MC4R barr agon | U2OS PathHunter beta-arrestin, beta-gal luminescence; percent of deltorphin B response, DMSO zero | activation, % at 9.2 µM | hit rate 5.8% among 2,400;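 active = mean activation across replicates exceeds the hit threshold derived in the earlier primary screen, cut at about 18% in these data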;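 note: 100% = deltorphin B at 0.9 µM final and 0% = DMSO alone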
* hit, by the source's call; · = not tested or not shown.

SMILES	TLR9-MyD88 inh	MC4R antag cAMP	beta cell repl	TLR4-MyD88 BLA	NOD2 RIPK2 PPI	MC4R barr agon	MC4R barr conf	MOR-DOR barr ag
CCOC(=O)CSc1c(-c2ccc(Cl)cc2)[nH]c2ccccc12	0.0	12.5	-6.0	-23.2	-8.8	10.6*	4.1	13.7
O=C(COC(=O)c1ccc2ncsc2c1)Nc1cc([N+](=O)[O-])ccc1Cl	-9.7	1.3	-2.7	·	-4.5	22.8*	7.5	12.9
Cn1nc([N+](=O)[O-])nc1S(C)(=O)=O	-3.9	-2.8	-5.2	-7.4	-3.7	-2.2	·	·
Cn1c(SCC(=O)Nc2cc(Cl)cc(Cl)c2)nnc1-c1ccc2nonc2c1	·	-6.3	-3.4	·	-4.3	35.8*	7.8	8.0
O=C(CN(c1ccccc1)S(=O)(=O)c1ccc(Cl)cc1)Nc1cccnc1	-8.8	4.7	-3.6	·	-8.1	-0.6	·	·
Cc1cc(Nc2ccc(F)c(F)c2)nc(-c2ccccc2O)n1	1.6	3.7	-2.9	·	8.4	14.2*	3.9	5.0
COc1ccc(CCNC(=O)C2CCCN(c3ncnc4c3nc3n4CCCCC3)C2)c(OC)c1 (configuration not stated)	1.1	1.6	2.1	·	-7.4	1.5	·	·
O=C(O)CC1c2ccccc2C=Cc2ccccc21	-0.7	1.4	1.4	·	10.4	-1.1	·	·
Cc1cc(Cl)ccc1OCc1nnc(-c2ccccc2C)o1	0.6	1.8	-1.6	·	6.7	1.5	·	·
CCOc1ccccc1N1CCN(C(=O)CNC(=O)c2sc3ccccc3c2Cl)CC1	-6.1	3.7	-1.8	·	-6.0	2.0	·	·
COc1ccc(Cn2c(SCc3ccc(C)cc3)nc3cc(OC)c(OC)cc3c2=N)cc1Cl	2.7	-4.1	-5.6	-5.0	5.3	28.2*	7.2	18.8*
CCCCCNCC(=O)Nc1cccc(C(=O)Nc2cccc(C(F)(F)F)c2)c1	3.1	-4.7	-6.6	-9.1	6.9	15.2*	16.2*	14.0
CCCOc1ccc(C(=O)CCN2CCN(C(=O)OCC)CC2)cc1	0.1	10.2	·	4.4	-5.5	-4.6	·	·
COc1ccc(Cn2c(-c3ccc(OC)cc3)nc3c(c(=O)c4ccccc4n3C)c2=O)cc1	·	·	-1.2	-15.8	·	·	·	·
Cc1ccc2nc(N3CCN(C(=O)CCCC(=O)O)CC3)nc(-c3ccccc3)c2c1	4.8	9.4	-3.1	·	19.4	-0.9	·	·
O=C(CCCCCn1c(=S)[nH]c2ccc(N3CCOCC3)cc2c1=O)NCc1cccc(Cl)c1	18.6	12.0	-4.2	-12.9	-9.6	9.8*	1.9	2.6
COc1ccc(NC(=O)c2ccccc2NC(=O)CSc2ccccc2)cc1	-5.9	0.9	0.0	-7.6	11.9	13.4*	-0.9	4.7
O=S(=O)(NC1CCC(NS(=O)(=O)c2c(F)cccc2F)CC1)c1ccc2c(c1)OCCO2 (configuration not stated)	-1.4	8.8	-1.3	·	4.6	-0.5	·	·
O=C(CCCCCn1c(=S)[nH]c2ccc(N3CCOCC3)cc2c1=O)NCc1ccccc1	3.2	22.6	-1.0	1.8	-5.8	12.2*	6.6	3.4
O=C(NC1CCCCCCC1)C1c2ccccc2C(=O)N1Cc1ccco1 (configuration not stated)	-1.4	18.3	4.3	10.6	11.3	-1.6	·	·
O=[N+]([O-])c1ccc(-c2ccc(/C=N/c3c(-c4ccco4)nc4ccccn34)o2)cc1	2.4	3.9	-2.8	6.3	2.7	12.6*	9.2*	9.2
COc1ccccc1NC(=O)C(C)OC(=O)Cc1ccsc1 (configuration not stated)	0.9	-2.3	-0.8	·	1.0	-3.7	·	·
CC(C)CSc1nc2c(c(=O)[nH]c(=O)n2C)n1CC(O)COc1cccc2ccccc12 (configuration not stated)	-3.2	6.6	·	-10.1	3.5	14.3*	2.7	5.5
CN1C(=O)[C@H]2[C@@H](c3ccc(C(F)(F)F)cc3)N[C@]3(CCCN(Cc4ccc(Cl)cc4)C3=O)[C@H]2C1=O	4.2	15.9	·	·	11.0	9.7*	-3.0	2.4
COc1ccc(N2CCN(C(=O)CCCCCn3c(=S)[nH]c4ccc(N5CCOCC5)cc4c3=O)CC2)cc1	-2.2	18.3	·	·	-15.2	-2.8	·	·
SMILES	TLR9-MyD88 inh	MC4R antag cAMP	beta cell repl	TLR4-MyD88 BLA	NOD2 RIPK2 PPI	MC4R barr agon	MC4R barr conf	MOR-DOR barr ag
CCc1nc2ccc(C(=O)N3CCN(C(C)=O)CC3)cn2c1N(C=O)Cc1ccc(OC)cc1	·	7.7	·	·	-3.7	0.3	·	·
O=C(CSc1ccc(Cl)cc1)NC1CCCc2ccccc21 (configuration not stated)	5.1	2.6	-2.3	2.8	-11.2	10.9*	3.0	5.5
O=c1n(Cc2ccccc2)c(O)c2n1Cc1ccccc1N=C2c1ccc(C(F)(F)F)cc1	·	·	·	·	-1.1	·	·	·
S=c1[nH]nc(CN2CCCC2)n1Cc1ccccc1	8.1	14.9	-2.6	-10.0	2.0	-2.4	·	·
COc1ccc(CCNC(=O)c2c(O)c3c([nH]c2=O)CCCC3)cc1	8.7	15.8	-2.7	0.1	-14.0	10.1*	8.6*	4.8
CCC(C)c1ccc(OCCn2cc(/C=N/NC(=O)CSc3nnc(C)s3)c3ccccc32)cc1 (configuration not stated)	5.8	15.9	-3.8	1.7	6.0	15.7*	4.8	5.3
CC1CC(C)CN(C(=S)Nc2ccc(SC(F)F)cc2)C1 (configuration not stated)	-4.7	12.2	0.0	-10.4	3.5	24.0*	5.5	11.1
O=C(Nc1ccc(N2CCOCC2)cc1)C1(S(=O)(=O)c2ccccc2)CC1	12.8	-7.9	-0.3	-6.1	5.0	1.3	·	·
Cc1c(C(=O)NCc2ccc(F)cc2)sc(=O)n1Cc1ccccc1	·	8.5	·	·	-3.1	0.7	·	·
CN1CCN(C(=O)CCn2c(=S)[nH]c3ccccc3c2=O)CC1	5.2	4.6	·	·	-13.5	0.7	·	·
N#Cc1c(N)nc(-c2ccccc2)nc1-c1ccccc1	-0.9	-2.9	-0.5	3.1	-15.4	12.7*	0.4	6.5
CC(C)Oc1ccc(/C=C/C(=O)NCC2COc3ccccc3O2)cc1 (configuration not stated)	0.1	3.7	-1.5	·	6.0	10.3*	1.3	3.4
COc1ccc(-c2cc(NC=O)c3ncc(-c4cccc(C(F)(F)F)c4)n3c2)cc1OC	·	-9.1	·	·	-10.6	36.5*	26.6*	5.9
O=C(O)C1=C(OCc2ccc(F)c(F)c2)C(=O)NCC1	·	26.1	1.0	-10.6	-4.1	1.1	·	·
Cc1ccc(NC(=O)CN(C)S(=O)(=O)c2cnc[nH]2)c(C)c1	3.1	-8.7	-1.8	·	-7.5	0.3	·	·
CCOc1ccccc1NC(=O)c1ccc2[nH]c(C)c(C)c2c1	-2.1	11.4	0.0	·	-1.3	11.6*	1.0	8.1

Screens from PubChem BioAssay.
